Screening data: PubChem BioAssay, The Scripps Research Institute Molecular Screening Center
In the library only some 1.5% were active in any assay of this set; here they are far more common.
OXTR potentiator: human OXTR potentiators, primary screen, fluorescence, CHO-OTR cells, Fluo-8 calcium; Oxytocin receptor (Homo sapiens), P30559; Fluo-8 calcium fluorescence, potentiator mode; 0% = oxytocin EC15, 100% = EC100; activation, % at 3 µM; hit rate 0.061% among 320,000; AID 2445, 2010;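 active = activation above that plate's cutoff, the mean activation of tested compounds plus 3 SD, cut at about 6.6% in these data, passing the limit was not always enough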
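Measured by – Fluo-8 calcium dye fluorescence · Test system – human OTR in CHO cells · Dosing – one concentration, 3.0 µM compound · Controls – EC15 oxytocin alone as 0%, 75 nM oxytocin as 100% · Evaluation – normalized max/min fluorescence ratio, % activation · Timing – 6 min pre-incubation, 100 s read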
CHRM4 agonist: human M4 muscarinic receptor agonists, primary screen, CHO-K1 cells, Fluo-8 calcium fluorescence | Muscarinic acetylcholine receptor M4 (Homo sapiens), P08173 | CHO-K1 hM4/Gqi5; vehicle 0%, full acetylcholine response 100% | activation, % at 3 µM | hit rate 0.14% among 360,000;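 active = activation above the run mean over all test wells plus 3 SD, cut at about 32% in these data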;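 note: peak over basal fluorescence ratio per well then scaled between controls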
Target sequence (P08173 whole entry, looked up): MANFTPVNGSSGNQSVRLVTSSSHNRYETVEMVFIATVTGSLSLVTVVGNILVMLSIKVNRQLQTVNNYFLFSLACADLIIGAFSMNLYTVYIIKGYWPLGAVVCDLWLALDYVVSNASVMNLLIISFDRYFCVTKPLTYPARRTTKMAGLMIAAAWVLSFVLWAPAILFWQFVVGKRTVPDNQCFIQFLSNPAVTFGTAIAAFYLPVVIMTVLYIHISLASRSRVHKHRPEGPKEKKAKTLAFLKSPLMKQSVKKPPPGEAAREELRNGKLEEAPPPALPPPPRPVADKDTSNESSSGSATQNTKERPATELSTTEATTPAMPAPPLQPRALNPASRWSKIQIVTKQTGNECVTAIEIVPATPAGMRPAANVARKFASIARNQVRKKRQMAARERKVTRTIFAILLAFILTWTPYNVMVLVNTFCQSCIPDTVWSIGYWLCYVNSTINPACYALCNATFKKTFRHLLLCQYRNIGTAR
V1aR counter: agonists of human V1a receptor, primary screen, counter-screen for OXTR agonist project, fluorescence, CHO-V1R cells; hit rate 0.25% among 320,000; activation, % at 3 µM; Fluo-8 calcium fluorescence, agonist mode; 0% DMSO, 100% 3 nM vasopressin; Vasopressin V1a receptor (Homo sapiens), P37288;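 active = activation above the mean activation of all tested compounds plus 3 SD, per screening run, cut at about 20% in these data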;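 note: signal is peak over basal fluorescence ratio across a 100 second FLIPR read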
CHRM4 PAM: human M4 muscarinic receptor positive allosteric modulators, primary screen, CHO-K1 cells, Fluo-8 calcium fluorescence; CHO-K1 hM4/Gqi5, ACh EC20; 0% = ACh EC20, 100% = maximal ACh; hit rate 0.4% among 360,000; AID 624126, 2012; Muscarinic acetylcholine receptor M4 (Homo sapiens), P08173; activation, % at 3 µM;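 active = activation above its plate's cutoff, the mean activation of sample wells plus 3 SD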
OXTR ag: human OXTR agonists, primary screen, fluorescence, CHO-OTR cells, Fluo-8 calcium | AID 2435, 2010 | Fluo-8 calcium fluorescence; normalized: DMSO 0%, oxytocin 100% | activation, % at 3 µM | hit rate 0.32% among 320,000 | Oxytocin receptor (Homo sapiens), P30559;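 active = activation above the mean of all tested compounds plus 3 SD, cutoff set per screening run, cut at about 20% in these data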;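 note: peak over basal fluorescence ratio from a 100 s FLIPR kinetic read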
CHRM4 antagonist: human M4 muscarinic receptor antagonists, primary screen, CHO cells, Fluo-8 calcium fluorescence; CHO-hM4 cells, ACh EC80; hit rate 0.73% among 360,000; AID 624125, 2012; inhibition, % at 3 µM;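 active = inhibition above its plate's cutoff, the mean inhibition of sample wells plus 3 SD, cut at about 27% in these data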
Hits are given with their value; 0 = inactive; - = no result given.

SMILES	OXTR potentiator	CHRM4 agonist	V1aR counter	CHRM4 PAM	OXTR ag	CHRM4 antagonist
O=[N+]([O-])c1c(Nc2ccccc2O)cc(Cl)c2nonc12	-	0	-	0	-	33
Cc1ccc(SCc2[nH]nc3c2C2(C(=O)Nc4ccc([N+](=O)[O-])cc42)C(C#N)=C(N)O3)cc1 (stereo unspecified)	0	0	0	51	0	0
CCOC(=O)c1ccc(NC(=S)N2CCSC2c2ccc(Br)cc2)cc1 (stereo unspecified)	0	46	37	0	48	28
CC(=O)C1(O)CCC2C3CC(C)C4=CC(=O)CCC4(C)C3CCC21C (stereo unspecified)	-	0	-	0	-	44.0
Cc1ccc2c(c1)NC(=O)C(CC(=O)Nc1ccc(CN3CCC(C)CC3)cc1)O2 (stereo unspecified)	0	0	0	0	0	99
CC(C)[N+](C)(CCOC(=O)C1c2ccccc2Oc2ccccc21)C(C)C	0	0	0	0	0	99.7
COc1ccc(NC(=S)N(CCN2CCOCC2)C2CCN(C(C)=O)CC2)cc1Cl	0	0	0	0	0	0
COc1ccccc1NC(=O)COC(=O)c1ccc(N2CCCC2=O)cc1	0	0	0	0	0	0
CCN(CC)CC(=O)NCC1(c2ccccc2)CCCC1	0	0	0	0	0	39
CC1(C(=O)Nc2ccc3c(c2)OCO3)CCN1Cc1csc2ccccc12 (stereo unspecified)	-	0	-	0	-	0
Cc1cc(/C=C2\SC(=S)N(Cc3ccco3)C2=O)c(C)n1-c1cccnc1	-	0	-	0	-	0
Cc1cc(C)[n+](-c2ccc(C(C)C)cc2)c2[nH]c(=O)[nH]c(=O)c12	0	0	0	0	0	40.8
O=C(COC(=O)c1nc(Cl)ccc1Cl)Nc1ccc(Cl)cc1	0	0	0	22.0	0	0
COc1ccc(-n2c(C)nn(C)c2=O)cc1	0	0	0	0	0	0
Cc1cc(Br)ccc1NC(=O)CNC(=O)c1cnn(C)c1	0	0	0	0	0	0
Cc1c(C(=O)NCc2ccccc2)oc2ccc(S(=O)(=O)N3CCC4(CC3)OCCO4)cc12	0	0	0	0	0	0
CN(CC(=O)Nc1ccccc1C(F)(F)F)C(=O)CCc1nc2ccccc2c(=O)[nH]1	0	0	0	0	0	0
Cc1ccc(C2CC(c3ccc(NS(C)(=O)=O)cc3)=NN2C(=O)c2ccco2)cc1 (stereo unspecified)	0	0	0	0	0	0
Brc1ccc(C2=CC(c3cccs3)n3ncnc3N2)cc1 (stereo unspecified)	0	37	75	0	75	0
CC(=NO)c1ccc2c(c1)Cc1cc([N+](=O)[O-])ccc1-2	-	0	-	0	-	0
COCC(=O)Nc1ccc2c(c1)[C@@H]1C[C@H](CC(=O)OC)O[C@@H](CO)[C@@H]1O2	-	0	-	0	-	0
O=C(Nc1ccccc1Cl)c1cc(S(=O)(=O)N2CCOCC2)cs1	0	0	0	0	0	0
C[C@@H]1CN([C@H](C)CO)C(=O)CCCn2nncc2CO[C@@H]1CN(C)S(C)(=O)=O	-	0	-	0	-	0
CCCC(C)C(=O)Nc1ccc(S(N)(=O)=O)cc1 (stereo unspecified)	0	0	0	23	0	0
O=C(NCC1CCCO1)c1cccs1 (stereo unspecified)	0	0	0	36	0	0
SMILES	OXTR potentiator	CHRM4 agonist	V1aR counter	CHRM4 PAM	OXTR ag	CHRM4 antagonist
CC(Oc1ccc2ccc(=O)oc2c1)C(=O)NC(Cc1c[nH]c2ccc(O)cc12)C(=O)O (stereo unspecified)	0	0	0	0	0	0
Cn1c(N)c(C(=O)COC(=O)Cc2ccsc2)c(=O)n(C)c1=O	0	0	0	22.4	0	0
O=C(N/C(=C\c1cccc([N+](=O)[O-])c1)C(=O)N1CCOCC1)c1ccco1	0	0	0	0	0	0
CCCCCCCCn1c2c(c(=N)c3ccccc31)CCC2	-	0	-	0	-	58
Cc1ccc(NC(=O)c2nc(S(=O)(=O)Cc3ccccc3C)ncc2Cl)cc1C	0	0	0	0	0	35.9
C[C@@H]1CC[C@]2(C(=O)O[C@@H]3O[C@H](CO)[C@@H](O)[C@H](O)[C@H]3O)CC[C@]3(C)C(=CCC4[C@@]5(C)CC[C@H](O[C@@H]6OC[C@H](O)[C@H](O[C@@H]7O[C@H](CO)[C@@H](O)[C@H](O)[C@H]7O)[C@H]6O)C(C)(C)C5CC[C@]43C)C2[C@]1(C)O (stereo partly specified)	0	0	0	0	0	0
